According to ChEMBL document CHEMBL2331406, “In vitro activity of scorpiand-like azamacrocycle derivatives in promastigotes and intracellular amastigotes of Leishmania infantum and Leishmania braziliensis” (Eur J Med Chem, 2013):
Activity calls are given as the source filed them. No cut-off for these calls is given here.

Assays:
Leishmania braziliensis [1] = experiment: Antileishmanial activity against promastigote form of […] MHOM/BR/1975/M2904 infected in J774.2 cells assessed as inhibition of number of amastigotes per host cell at IC25 concentration incubated for 12 hrs followed by compound washout measured after 48 hrs by microscopic analysis; type: functional, MHOM/BR/75/M2904
In short: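 J774.2 cells seeded at 1 × 10^4 cells/well on coverslips and cultured 2 days. Infected with promastigotes at 10:1 with drug at IC25 added immediately, for 12 h at 37 °C in 5% CO2. Parasites and drug washed out, then grown 10 days with washing and fresh medium every 48 h. On methanol-fixed, Giemsa-stained slides, % infected cells and amastigotes per infected cell scored from more than 200 host cells. Three determinations.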

Leishmania braziliensis [2] = experiment: Antileishmanial activity against promastigote form of […] Leishmania braziliensis MHOM/BR/1975/M2904 infected in J774.2 cells assessed as inhibition of infection in host cells at IC25 concentration incubated for 12 hrs […] by microscopic analysis; type: functional, MHOM/BR/75/M2904
[3] = Ratio of compound selectivity index to glucantime selectivity index for axenic amastigote form of Leishmania braziliensis MHOM/BR/1975/M2904 over mouse J774.2 cells
In short: (§1)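 Axenic amastigotes obtained by 3-day promastigote transformation in supplemented M199 + 10% heat-inactivated FCS, pH 5.4, 37 °C. […] Host toxicity: J774.2, 72 h, PI/FDA flow cytometry. SI = macrophage IC50/axenic amastigote IC50; ratio is compound SI over Glucantime SI.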

[4] = Selectivity index, ratio of IC50 for mouse J774.2 cells to IC50 for amastigote form of Leishmania braziliensis MHOM/BR/1975/M2904 infected in J774.2 cells; type: toxicity, cell-based; conditions: J774.2 cells, read-out: Ratio IC50
In short: (§2)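 J774.2 macrophages in MEM + 2 mM glutamine + 20% inactivated FCS were infected with stationary-phase promastigotes (10:1) for 24 h at 37 °C, 5% CO2. After washing, compounds were added at […] for 72 h. Amastigote reduction was scored in methanol-fixed, Giemsa-stained preparations; IC50 by regression; triplicates. SI = J774.2 IC50 (72 h flow cytometry)/amastigote IC50; ratio is versus Glucantime SI.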

Leishmania braziliensis [5] = experiment: Antileishmanial activity against amastigote form of Leishmania braziliensis MHOM/BR/1975/M2904 infected in J774.2 cells after 72 hrs by haemocytometric analysis; type: functional, cell-based, MHOM/BR/75/M2904; conditions: Leishmania braziliensis, MHOM/BR/75/M2904, J774.2, 72 h
In short: (§3)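 J774.2 macrophages grown in MEM with 2 mM glutamine and 20% inactivated FCS at 37 °C in 5% CO2. Infected with stationary-phase promastigotes at 10:1 for 24 h, then washed free of non-phagocytosed parasites. Compounds at 1, 10, 25, 50 and 100 for 72 h. Amastigotes counted on methanol-fixed, Giemsa-stained preparations and % reduction taken vs untreated. IC50 by linear regression of Kc values; three separate determinations.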

Leishmania braziliensis [6] = experiment: Antileishmanial activity against axenic amastigote form of Leishmania braziliensis MHOM/BR/1975/M2904 after 72 hrs by haemocytometric analysis; type: functional, MHOM/BR/75/M2904; conditions: Leishmania braziliensis, MHOM/BR/75/M2904, 72 h
In short: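 Axenic amastigotes made by culturing promastigotes 3 days at 37 °C in M199 with 10% heat-inactivated FCS plus organic acids, amino acids, sucrose, bicarbonate, MES, haemin and gentamicin, pH 5.4. Compound effect counted in a Neubauer haemocytometer chamber. IC50 by linear regression of Kc values at 1, 10, 25, 50 and 100.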

[7] = Ratio of compound selectivity index to glucantime selectivity index for axenic amastigote form of Leishmania infantum MCAN/ES/2001/UCM-10 over mouse J774.2 cells; in short: as §1
[8] = Selectivity index, ratio of IC50 for mouse J774.2 cells to IC50 for amastigote form of Leishmania infantum MCAN/ES/2001/UCM-10 infected in J774.2 cells; type: toxicity, cell-based; conditions: J774.2 cells, read-out: Ratio IC50; in short: as §2
[9] = Selectivity index, ratio of IC50 for mouse J774.2 cells to IC50 for axenic amastigote form of Leishmania infantum MCAN/ES/2001/UCM-10; type: toxicity; conditions: J774.2 cells, read-out: Ratio IC50; in short: as §1
[10] = Selectivity index, ratio of IC50 for mouse J774.2 cells to IC50 for promastigote form of Leishmania infantum MCAN/ES/2001/UCM-10; type: toxicity; conditions: J774.2 cells, read-out: Ratio IC50
In short: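 J774.2 toxicity: 72 h at the same concentrations, viability by flow cytometry with propidium iodide/fluorescein diacetate; IC50 by linear regression. SI = macrophage IC50/parasite IC50; ratio is compound SI over Glucantime SI.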

Leishmania infantum [11] = experiment: Antileishmanial activity against promastigote form of Leishmania infantum MCAN/ES/2001/UCM-10 after 72 hrs by haemocytometric analysis; type: functional, organism-based; conditions: Leishmania infantum, MCAN/ES/2001/UCM-10, 72 h
In short: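 Promastigotes grown at 28 °C in MTL medium with 10% inactivated FCS. Compounds in DMSO (0.1%), diluted in culture medium to 100, 50, 25, 10 and 1. Cells counted at 72 h in a Neubauer haemocytometric chamber. IC50 (50% inhibition) by linear regression of Kc values.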

Leishmania infantum [12] = experiment: Antileishmanial activity against amastigote form of Leishmania infantum MCAN/ES/2001/UCM-10 infected in J774.2 cells after 72 hrs by haemocytometric analysis; type: functional, organism-based; conditions: Leishmania infantum, MCAN/ES/2001/UCM-10, J774.2, 72 h; in short: as §3
Leishmania braziliensis [13] = experiment: Antileishmanial activity against promastigote form of Leishmania braziliensis MHOM/BR/1975/M2904 assessed as electro-dense vesicles at IC25 concentration after 96 hrs by MET microscopic analysis; type: functional; conditions: MHOM/BR/75/M2904
In short: (§4)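 Promastigotes at 5 × 10^5 cells/mL in MTL medium with compound at IC25 for 96 h. Ultrastructure examined by transmission electron microscopy against untreated control parasites.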

Leishmania braziliensis [14] = experiment: Antileishmanial activity against promastigote form of Leishmania braziliensis MHOM/BR/1975/M2904 assessed as cytoplasmic alterations at IC25 concentration after 96 hrs by MET microscopic analysis; type: functional; conditions: MHOM/BR/75/M2904; in short: as §4
Leishmania braziliensis [15] = experiment: Antileishmanial activity against promastigote form of Leishmania braziliensis MHOM/BR/1975/M2904 assessed as change in lactate metabolite production at IC25 concentration after 96 hrs by H1-NMR analysis; type: functional, MHOM/BR/75/M2904
In short: (§5)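 Promastigote cultures, initial 5 × 10^5 cells/mL, given the IC25 of compound; controls left untreated. Incubated 96 h at 28 °C, then centrifuged at 400g for 10 min. Excreted metabolites in the medium identified by 1H NMR spectra and compared with untreated control.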

Leishmania braziliensis [16] = experiment: Antileishmanial activity against promastigote form of Leishmania braziliensis MHOM/BR/1975/M2904 assessed as change in acetate metabolite production at IC25 concentration after 96 hrs by H1-NMR analysis; type: functional, MHOM/BR/75/M2904; in short: as §5
Leishmania infantum [17] = experiment: Antileishmanial activity against promastigote form of Leishmania infantum MCAN/ES/2001/UCM-10 assessed as change in alanine metabolite production at IC25 concentration after 96 hrs by H1-NMR analysis; type: functional; in short: as §5
[18] = Inhibition of promastigote form Leishmania infantum MCAN/ES/2001/UCM-10 Fe-SOD by NBT reduction assay
In short: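 Promastigotes sonicated in STE buffer (pH 7.8). The 35–85% ammonium sulphate fraction was desalted into 20 mM potassium phosphate/1 mM EDTA, pH 7.8, and protein was measured by Bradford. Fe-SOD activity was read spectrophotometrically as inhibition of NBT reduction by superoxide (Beyer–Fridovich); one unit gives 50% inhibition of the rate. Compounds tested at […]; IC50 by linear regression; three determinations, Newman–Keuls test.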

| Compound | inhibition (INH) (Leishmania braziliensis [1]) [%] | inhibition (INH) (Leishmania braziliensis [2]) [%] | Ratio [3] | selectivity ratio [4] | IC50 (Leishmania braziliensis [5]) [µM] | IC50 (Leishmania braziliensis [6]) [µM] | Ratio [7] | selectivity ratio [8] | selectivity ratio [9] | selectivity ratio [10] | IC50 (Leishmania infantum [11]) [µM] | IC50 (Leishmania infantum [12]) [µM] | Activity (Leishmania braziliensis [13]) | Activity (Leishmania braziliensis [14]) | Activity (Leishmania braziliensis [15]) [%] | Activity (Leishmania braziliensis [16]) [%] | Activity (Leishmania infantum [17]) [%] | IC50 [18] [µM] |
| --- | --- | --- | --- | --- | --- | --- | --- | --- | --- | --- | --- | --- | --- | --- | --- | --- | --- | --- |
| Cl.c1cc2nc(c1)CNCCN(CCNCc1cccc3ccccc13)CCNC2 | 59 | 71 | 29 | 22 | 16.6 | 24.9 | 26 | 21 | 13 | 18.8 | 21.7 | 17.4 | Active | Active | 0 | 8 | -18 | 17.6 |
| Br.NCCN1CCNCc2cccc(n2)CNCC1 | 55 | 64 | 29 | 23.2 | 10 | 16 | 16 | 9 | 8 | 12.2 | 18.9 | 25.6 | Active | Active | 6 | 18 | – | 6.5 |
| Cl.c1ccc(CNCCN2CCNCc3cccc(n3)CNCC2)nc1 | 67 | 83 | 32 | 24.4 | 10.4 | 16 | 20 | 13 | 10 | 16.4 | 15.5 | 19.6 | Active | Active | 0 | -46 | 12 | 16.1 |
| Cl.c1cncc(CNCCN2CCNCc3cccc(n3)CNCC2)c1 | 80 | 86 | 39 | 45.4 | 10.3 | 23.9 | 59 | 74.3 | 29.4 | 24.9 | 18.8 | 6.3 | Active | Active | 19 | -13 | -12 | 5.7 |
